Here are results for two compounds from ChEMBL document CHEMBL5030529, “Rationally Modified Antimicrobial Peptides from the N-Terminal Domain of Human RNase 3 Show Exceptional Serum Stability” (J Med Chem, 2021).

As a reminder, the MIC is the least concentration at which growth counts as inhibited. The term half-life denotes the time in which the quantity being followed falls by half. Broadly, the IC50 is the midpoint of a concentration-inhibition curve.

Series [1] has as its system Cell membrane. Nature of the series: Induction of membrane depolarization in Escherichia coli at 0.4 uM incubated 20 to 30 mins under dark by Eclipse fluorescence spectrometry. Particulars: time 20-30 min. The format is subcellular. A digest of the protocol:
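Exponential-phase E. coli (OD 0.2–0.4) was washed in 5 mM HEPES, 20 mM glucose, 100 mM KCl, pH 7.2, and resuspended to OD 0.05. DiSC3(5) was added at 0.4 μM final and equilibrated in the dark for 20–30 min to a stable baseline. Peptide was then added and dye release was followed by fluorescence at ex 625 nm / em 666 nm.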

The test system of series [2] is Acinetobacter baumannii. Nature of the series: Antimicrobial activity against Acinetobacter baumannii assessed as bacterial growth inhibition incubated for 24 hrs.
Series [3] has as its system Escherichia coli. Nature of the series: Antimicrobial activity against clinical isolate Escherichia coli 116878 assessed as bacterial growth inhibition incubated in presence of serum for 24 hrs. The format is functional. A digest of the protocol:
(§1)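 Broth microdilution in polypropylene plates in Mueller-Hinton medium, inoculum 5 × 10^5 CFU/mL, 37 °C for 24 h. […] MIC is the lowest peptide concentration with no growth. Values are the mean of three independent studies.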

In series [4] the test system is Cell membrane. As to the kind of experiment: Induction of membrane damage in Escherichia coli assessed as loss of membrane integrity by measuring blebs at 10 uM incubated for 2 hrs by Electron scanning microscopy. The format is subcellular. A digest of the protocol:
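E. coli was grown in LB at 37 °C to OD600 0.4 and exposed to 10 μM peptide for 2 h at room temperature. Cells were collected on 0.1 μm filters, fixed in 2.5% glutaraldehyde in cacodylate buffer pH 7.4 and post-fixed in 1% OsO4. Samples were dehydrated in ethanol, coated with gold–palladium and imaged at 15 kV.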

The nature of series [5]: Stability in human serum assessed as half life by LC-MS analysis. Type of series: ADME, cell-free. Put shortly: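 1 mM peptide stocks in water were mixed 1:1 (v/v) with human serum. Aliquots were taken at set times and digestion was stopped by acetonitrile precipitation. Serum proteins were removed by centrifugation, and intact peptide and fragments in the supernatant were analysed by LC–MS. Half-life values are the mean of three independent studies.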

In series [6] the test system is Salmonella typhimurium. Nature of the series: Antimicrobial activity against clinical isolate Salmonella typhimurium 365 assessed as bacterial growth inhibition incubated in presence of serum for 24 hrs. Type of series: functional, Salmonella enterica subsp. enterica serovar Typhimurium. Particulars: Salmonella enterica. Put shortly: as §1
Series [7] can be described thus: Retention time of the compound by HPLC analysis. The format is physicochemical. A digest of the protocol:
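Analytical RP-HPLC on a C18 column (4.6 × 50 mm, 3 μm) with a linear gradient of 0–60% acetonitrile (0.036% TFA) into water (0.045% TFA) over 15 min. Flow was 1 mL/min with UV detection at 220 nm.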

In another series the test system is MRC5. As to the kind of experiment: Cytotoxicity against human MRC5 cells assessed as cell growth inhibition measured after 4 hrs by MTT assay. The format is cell-based. Conditions: MRC5, 4 h. Put shortly:
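MRC-5 fibroblasts were grown in MEMα with 10% FBS, seeded at 3 × 10^4 cells/well and left overnight to adhere. Cells were exposed to two-fold peptide serial dilutions for 4 h, then given medium with MTT at 0.4 mg/mL for 150 min. Formazan was dissolved in DMSO and read at 600 nm. Values are the mean of three independent studies.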
Background: Tetrazolium assays rely on reduction of a dye to a coloured formazan, in cell work by metabolically active cells.

Series [8] concerns Escherichia coli. As to the kind of experiment: Antimicrobial activity against clinical isolate Escherichia coli cf073 assessed as bacterial growth inhibition incubated in presence of serum for 24 hrs. The format is functional. Put shortly:
as §1

In series [9] the test system is Acinetobacter baumannii. As to the kind of experiment: Antimicrobial activity against clinical isolate Acinetobacter baumannii 3879 assessed as bacterial growth inhibition incubated in presence of serum for 24 hrs. Type of series: functional. Put shortly:
as §1

Series [10] deals with Salmonella typhimurium. As to the kind of experiment: Antimicrobial activity against clinical isolate Salmonella typhimurium 324 assessed as bacterial growth inhibition incubated in presence of serum for 24 hrs. Type of series: functional, Salmonella enterica subsp. enterica serovar Typhimurium. Particulars: Salmonella enterica. Put shortly:
as §1

A short description of series [11]: Hemolytic activity in horse RBC assessed as hemolysis at 250 uM relative to control. The format is ADME, tissue-based, Equus caballus. Particulars: erythrocyte. Put shortly:
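Horse erythrocytes were diluted 10-fold in PBS and washed by three spins at 800g. They were incubated with peptides for 4 h at 37 °C, and supernatant absorbance was read at 540 nm. Percent hemolysis is relative to total lysis with 1% Triton X-100. Values are the mean of three independent studies.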

Series [12] relates to Acinetobacter baumannii. As to the kind of experiment: Antimicrobial activity against clinical isolate Acinetobacter baumannii 3878 assessed as bacterial growth inhibition incubated in presence of serum for 24 hrs. The format is functional. A digest of the protocol:
as §1

The next series concerns Shigella flexneri. As to the kind of experiment: Antimicrobial activity against Shigella flexneri assessed as bacterial growth inhibition incubated in presence of serum for 24 hrs. The format is functional. A digest of the protocol: as §1
Another series has as its system Pseudomonas sp. Nature of the series: Antimicrobial activity against Pseudomonas sp assessed as bacterial growth inhibition incubated in presence of serum for 24 hrs. The format is functional. A digest of the protocol: as §1
In series [13] the test system is Escherichia coli. As to the kind of experiment: Antimicrobial activity against Escherichia coli assessed as bacterial growth inhibition incubated for 24 hrs.
In series [14] the test system is Acinetobacter baumannii. As to the kind of experiment: Antimicrobial activity against clinical isolate Acinetobacter baumannii 3880 assessed as bacterial growth inhibition incubated in presence of serum for 24 hrs. The format is functional. Put shortly: as §1
Series [15] has as its system Acinetobacter baumannii. As to the kind of experiment: Antimicrobial activity against clinical isolate Acinetobacter baumannii 3862 assessed as bacterial growth inhibition incubated in presence of serum for 24 hrs. The format is functional. Put shortly: as §1
In series [16] the test system is Pseudomonas aeruginosa. As to the kind of experiment: Antimicrobial activity against clinical isolate Pseudomonas aeruginosa 827632 assessed as bacterial growth inhibition incubated in presence of serum for 24 hrs. The format is functional. Put shortly:
as §1

Series [17] has as its system Pseudomonas aeruginosa. Nature of the series: Antimicrobial activity against clinical isolate Pseudomonas aeruginosa 827651 assessed as bacterial growth inhibition incubated in presence of serum for 24 hrs. The format is functional. Put shortly: as §1
The test system of another series is Salmonella enterica. As to the kind of experiment: Antimicrobial activity against Salmonella enterica assessed as bacterial growth inhibition incubated in presence of serum for 24 hrs. Type of series: functional. A digest of the protocol:
as §1

≈ marks a conversion by molar mass, not a printed value. Calls of active or inactive are those of the source. No cut-off for these calls is given here.

Turning to `CC[C@H](C)[C@H](NC(=O)[C@H](C)NC(=O)[C@H](CCCN)NC(=O)[C@H](CCSC)NC(=O)[C@H](C)NC(=O)[C@@H](NC(=O)[C@@H](NC(=O)[C@H](CCCN)NC(=O)[C@@H]1CCCN1C(=O)[C@H](CO)NC(=O)[C@@H](NC(=O)[C@H](Cc1c[nH]cn1)NC(=O)[C@H](CCC(N)=O)NC(=O)[C@@H](NC(=O)[C@H](C)NC(=O)[C@H](Cc1ccccc1)NC(=O)[C@H](Cc1c[nH]c2ccccc12)NC(=O)[C@H](CCC(N)=O)NC(=O)[C@H](C)NC(=O)[C@H](CCCN)NC(=O)[C@@H](NC(=O)[C@H](Cc1ccccc1)NC(=O)[C@H]1CCCN1C(=O)[C@H](N)CCCN)[C@@H](C)O)[C@@H](C)CC)[C@@H](C)CC)[C@@H](C)O)[C@@H](C)CC)C(=O)N[C@@H](CC(N)=O)C(=O)N[C@@H](CC(N)=O)C(=O)N[C@@H](Cc1ccc(O)cc1)C(=O)N[C@@H](CCCN)C(=O)N[C@@H](Cc1c[nH]c2ccccc12)C(=O)N[C@@H](CCCN)C(=O)O`, the result in the series with Cell membrane [1] and in the series on Cell membrane [4] was Active. For the same compound, the MIC with Acinetobacter baumannii [2] stood at 6.25 µM (≈ 21.9 µg/mL); with Escherichia coli [3], 6.25 µM; in the series on Salmonella typhimurium [6] it was 25 µM; with Escherichia coli [8] it was 3.13 µM; with Acinetobacter baumannii [9] it was 1.56 µM; with Salmonella typhimurium [10] it was 25 µM. In addition, the minimal inhibitory concentration (MIC) in the series on Acinetobacter baumannii [12] was 0.78 µM; in the series with Shigella flexneri, 6.25 µM; in the series on Pseudomonas sp. it was 1.56 µM; in the series on Escherichia coli [13], 3.13 µM (≈ 11 µg/mL); in the series on Acinetobacter baumannii [14] it was 6.25 µM; in the series with Acinetobacter baumannii [15] it was 0.78 µM. Besides, the figures for the MIC in the series with Pseudomonas aeruginosa [16], in the series on Pseudomonas aeruginosa [17] and in the series on Salmonella enterica were 25 µM, 100 µM and 25 µM, respectively. Moreover, in [5], the half-life was over 480 min. Also, in series [7], the Retention_time stood at 10.8 min. Further, in the series with MRC5, the concentration for half-maximal inhibition (IC50) worked out at 170 µM. Besides, the Activity in series [11] stood at 3.6%.
As to H-RPFTRAQWFAIQHISPRTIAMRAINNYRWR-OH, the outcome in the series on Cell membrane [1] and in the series with Cell membrane [4] was Active. In addition, the minimum inhibitory concentration (MIC) in the series on Acinetobacter baumannii [2] worked out at 1.56 µM; in the series on Escherichia coli [3], 6.25 µM; in the series with Salmonella typhimurium [6], 6.25 µM; with Escherichia coli [8], 3.13 µM; in the series on Acinetobacter baumannii [9] it was 1.56 µM; in the series on Salmonella typhimurium [10] it was 6.25 µM. The MIC in the series on Acinetobacter baumannii [12] turned out to be 1.56 µM; in the series on Shigella flexneri it was 3.13 µM; in the series with Pseudomonas sp. it was 1.56 µM; in the series on Escherichia coli [13] it was 1.56 µM; with Acinetobacter baumannii [14] it was 1.56 µM; in the series with Acinetobacter baumannii [15], 0.78 µM. The minimum inhibitory concentration (MIC) in the series with Pseudomonas aeruginosa [16] was 12.5 µM; in the series with Pseudomonas aeruginosa [17] it was 25 µM; with Salmonella enterica it was 12.5 µM. Moreover, the half-life in series [5] is 12.3 min. This compound also gave a Retention_time in series [7] of 8.9 min. In addition, the IC50 in the series on MRC5 is 23 µM. Also, in [11], the Activity was 44%.
